# Source: PubChem (Broad Institute)
# dFosB act – enhances mouse delta FosB homodimer DNA binding | P13346 | purified delta FosB, TAMRA-CDK5 oligo fluorescence polarization; percent of positive-control signal above neutral wells | activation, % at 25 µM | 0.99% of 340,000 active;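 active = mean activation above about 17%, with every replicate also reaching it, limit read from the data, passing the limit was not always enough; inconclusive = only one of the two conditions met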
# SR-BI HDL uptake – blocks mouse SR-BI lipid uptake from DiI-HDL. Q61009. ldlA[mSR-BI] CHO cells, DiI-HDL uptake fluorescence, 3 h. inhibition, % at 12.5 µM. 0.96% of 320,000 active. AID 488896;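 active = mean replicate inhibition of at least 70% and a set share of replicates each scoring 70 or more; inconclusive = meets just one of the two criteria; inactive = fails both criteria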
# Target sequence (Q61009 whole entry, looked up): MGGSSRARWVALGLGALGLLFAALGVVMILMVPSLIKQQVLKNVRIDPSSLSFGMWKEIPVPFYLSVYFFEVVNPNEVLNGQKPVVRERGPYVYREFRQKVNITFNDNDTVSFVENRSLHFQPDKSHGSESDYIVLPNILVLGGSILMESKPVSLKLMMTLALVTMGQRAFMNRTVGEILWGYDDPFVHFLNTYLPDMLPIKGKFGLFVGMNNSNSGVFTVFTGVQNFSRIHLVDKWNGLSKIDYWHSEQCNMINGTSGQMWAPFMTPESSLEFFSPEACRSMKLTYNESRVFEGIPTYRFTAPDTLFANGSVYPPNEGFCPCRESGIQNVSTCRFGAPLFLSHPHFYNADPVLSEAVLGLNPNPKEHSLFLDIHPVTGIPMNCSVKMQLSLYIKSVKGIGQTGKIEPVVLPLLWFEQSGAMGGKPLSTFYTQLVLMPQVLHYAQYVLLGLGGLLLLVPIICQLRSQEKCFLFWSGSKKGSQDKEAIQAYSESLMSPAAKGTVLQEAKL
# SR-BI DiI-HDL act – enhances SR-BI lipid uptake from DiI-HDL | activation, % at 12.5 µM | 0.096% of 320,000 active | CHO ldlA[mSR-BI] cells, DiI-HDL uptake fluorescence, 3 h; 100 = double the neutral-control signal | AID 504775;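 active = mean replicate activation of at least 60% and every replicate at or above 60%; inconclusive = mean or all-replicate condition met, but not both; inactive = mean below 60% and not all replicates reaching 60%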
#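 Material – SR-BI-overexpressing, LDLR-lacking CHO cells · Medium – BSA-supplemented, HEPES-buffered Ham's F12, pH 7.4 · Doses – single concentration · Times – compound with DiI-HDL co-incubation, 3 h at 37 °C · Measured by – bottom-read fluorescence, 550/595 nm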
# RAD54 branch – blocks human RAD54 Holliday junction branch migration. 0.14% of 360,000 active. inhibition, % at 10.4 µM. Q92698. FAM/BHQ fluorescence;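 active = mean normalized replicate activity at least 40 and at least half of replicates scoring 40 or more; inconclusive = only one of the two criteria met; inactive = mean below 40 and under half of replicates reaching 40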;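 also: inhibitors cause a drop in the FAM fluorescence signal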
# S100A4 inh HTS – inhibitors of human S100A4 binding to myosin IIA peptide; AID 652163; 0.14% of 360,000 active; S100A4/TAMRA-MyoIIA peptide fluorescence polarization; inhibition, % at 10.7 µM;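 active = mean inhibition of at least 70% across replicates, with every replicate also reaching that level; inconclusive = mean inhibition reaches 70% but some replicates fall short; inactive = mean inhibition below 70%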
# Target sequence (P26447 whole entry, looked up): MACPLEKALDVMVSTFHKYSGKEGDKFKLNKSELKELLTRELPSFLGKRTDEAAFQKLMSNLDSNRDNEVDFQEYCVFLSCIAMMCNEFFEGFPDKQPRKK
#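 Compound dosing: one dose per compound; test system: human S100A4 monomer with TAMRA-labelled myosin IIA peptide; probe or stimulus: TAMRA-labelled myosin IIA heavy-chain peptide probe, 5 nM; medium: HEPES buffer with Ca2+, pH 7.2; schedule: 5 min incubation before reading; benchmarks: neutral control DMSO, positive control TFP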
# PvdQ inh – blocks Pseudomonas aeruginosa PvdQ acylase activity; purified PvdQ acylase, fluorescence plate reader; inhibition, % at 10 µM; 0.063% of 340,000 active; AID 488965; in the data active = inhibition above about 30%, passing the limit was not always enough; inconclusive = no clear call, values can overlap the other calls
# Rad54 DNA ctr – DNA binding artifact in Rad54 counter-screen; 8% of 460 active; AID 651673; shares compounds with RAD54 branch; AC50, µM (top dose mostly 35 µM); Acridine orange-DNA displacement, fluorescence polarization, 20 min;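 active = signal drop giving an AC50 within twice the top valid tested concentration of each sample, actives reach about 35 µM in these data; inactive = activity opposite to expected, plus the rest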;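 also: polarization loss reports compound binding to salmon sperm DNA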
# A number is an active result; 0 = inactive; ? = inconclusive; - = no result given. Compounds with a hit are over-represented: about 1.6% of the library has one in this group of screens.
SMILES,dFosB act,SR-BI HDL uptake,SR-BI DiI-HDL act,RAD54 branch,S100A4 inh HTS,PvdQ inh,Rad54 DNA ctr
COc1ccc(CNC(=O)CSc2nc(-c3ccccc3)cc(-c3cccs3)c2C#N)cc1,?,0,0,0,-,0,-
CC(C)CSc1ncc(-c2cccc(C(F)(F)F)c2)cn1,0,0,0,?,-,0,0
COc1cc(Nc2c3ccccc3nc3ccccc23)cc(OC)c1OC,44,0,0,76,0,0,0
C[C@H]1CN([C@@H](C)CO)C(=O)c2cc(-c3cccc(F)c3)cnc2O[C@@H]1CN(C)C(=O)C1CCC1,-,-,-,0,0,-,-
CCOC(=O)N1CCN(C(=O)Cn2nc(C)n3nc(-c4ccccc4)cc3c2=O)CC1,0,0,0,0,0,0,-
COc1ccc(-c2cc3nc(NCCN4CCCC4)n(C)c(=O)c3s2)cc1OC,-,-,-,69.9,0,-,0
CCOC(=O)c1ccc2ncc(C(=O)OCC)c(NCCCN3CCOCC3)c2c1,0,0,0,0,-,0,-
CCN(CC)CCCN(C(=O)c1ccco1)c1nc(-c2ccc(Cl)cc2)cs1,0,0,0,58.9,0,0,0
CN1CCN(CCCNC(=O)c2cc3c(-c4ccc(Cl)cc4)nn(C)c3s2)CC1,0,0,0,61.4,0,0,0
COC(=O)c1ccccc1-c1ccc(/C=N/NC(=O)c2cc3ccccc3o2)o1,0,0,0,0,-,0,-
C[C@@H]1CN([C@@H](C)CO)C(=O)c2cc(NC(=O)Cc3ccccc3)ccc2O[C@@H](C)CCCCO[C@H]1CN(C)S(=O)(=O)c1ccccc1,-,-,-,0,0,-,-
Cc1nn(Cc2ccc(Cl)c(Cl)c2)c(C)c1NC(=O)c1sc2ccccc2c1Cl,0,0,0,0,-,0,-
Cc1noc(C)c1NC(=O)N(C)C[C@H]1Oc2ccc(NC(=O)NC3CCCCC3)cc2C(=O)N([C@@H](C)CO)C[C@H]1C,-,-,-,0,?,-,-
COc1ccc(Cl)c2sc(N(CCN(C)C)C(=O)C3=COCCO3)nc12,0,0,0,?,0,0,0
Oc1ccc(C[C@H]2CN([C@@H](Cc3ccccc3)CN3CCC[C@@H]3CN3C(=S)NC[C@@H]3Cc3ccccc3)C(=S)N2CC2CCCCC2)cc1,-,-,-,0,0,-,-
COc1ccc2nc3cc(Cl)ccc3c(Nc3cc(CN4CCCC4)c(O)c(CN4CCCC4)c3)c2n1,-,-,-,124.5,0,-,3.72µM
COc1ccc(Nc2c3c(nc4ccccc24)CCCC3)cc1OC,0,0,0,-,0,0,-
CN(Cc1ccccc1)S(=O)(=O)c1nnc(NC(=O)c2ccc(F)cc2)s1,0,0,0,0,0,0,-
Cn1nc(-c2ccc(C(=O)Nc3cccnc3)cc2)c2ccccc2c1=O,0,0,0,-,-,0,-
CN(C)CCNC(=O)c1c(NC(=O)c2ccccc2)sc2c1CCCC2,0,0,0,58.0,0,0,0
CC(=O)Nc1cc(-c2cccc(C(=O)NCCN(C)C)c2)cn2c(-c3ccc(S(C)(=O)=O)cc3)cnc12,-,-,-,56.5,0,-,0
CCOc1cccc(-c2cc(N3CCN(CCO)CC3)n3nccc3n2)c1,-,-,-,0,0,-,-
CCCCN(CC)c1nc(-c2ccncc2)nc2ccccc12,0,0,0,0,-,0,-
c1ccc2c(NCCc3c[nH]c4ccccc34)c3ccccc3nc2c1,123,0,0,93,0,0,36µM
O=C(C[C@@H]1CC[C@H]2[C@@H](COC[C@@H](O)CN2S(=O)(=O)c2ccc(F)cc2)O1)NCC1CCCCC1,-,-,-,0,0,-,-
SMILES,dFosB act,SR-BI HDL uptake,SR-BI DiI-HDL act,RAD54 branch,S100A4 inh HTS,PvdQ inh,Rad54 DNA ctr
COc1ccccc1Nc1c2ccccc2nc2ccccc12,37,0,0,59,0,0,0
CN(C)CCNC(=O)c1cccc(-c2cnc3c(NC=O)cc(-c4ccc(F)cc4)cn23)c1,-,-,-,54.8,0,-,0
COc1cccc2sc3ccc(NCCC4CCCN4C)cc3c(=O)c12 (stereo unspecified),0,0,0,61,0,0,0
COc1ccc(-c2nc(C(=O)NCCCN3CCOCC3)cc3c2[nH]c2ccccc23)cc1OC,?,0,0,94,0,0,0
CCOC(=O)c1cnc2ccc(C)cc2c1NCCN1CCOCC1,0,0,0,?,0,0,0
Cc1cccn2c(=O)c3cc(C(=O)NCCN4CCOCC4)c(=N)n(CCCN4CCOCC4)c3nc12,0,-,-,91.5,0,0,0
Cc1ccc2nc(C)cc(Nc3ccc4c(c3)OCCO4)c2c1,30.5,0,0,59.8,-,0,0
COc1ccc(CCNC(=O)c2cc3c(=O)n4ccccc4nc3n(CCCN3CCOCC3)c2=N)cc1OC,0,-,-,?,0,0,0
CN1CCN(CC(=O)Nc2nc(-c3c[nH]c4ccccc34)cs2)CC1,0,0,0,92.9,0,0,0
O=C(Cc1ccc(F)cc1)Nc1nc(-c2ccc(F)c(F)c2)cs1,0,0,0,0,0,0,-
Cc1ccc(S(=O)(=O)Nc2ccc3c(c2)C(=O)N([C@H](C)CO)C[C@@H](C)[C@H](CN(C)S(=O)(=O)c2ccc(Cl)cc2)O3)cc1,-,-,-,-,0,-,-
COc1ccc2oc3cc(NCCN(C)C)ccc3c(=O)c2c1,-,-,-,86,0,-,0
COc1ccc(O)c(/C=N/NC(=O)c2ccc(N3CCCC3=O)cc2)c1,0,-,-,0,0,0,-
COc1ccc(-c2cn(CCNC(=O)[C@H](Cc3ccccc3)NS(=O)(=O)c3ccc(C)cc3)nn2)cc1OC,-,-,-,0,0,-,-
COc1cc(NC(=O)c2cccnc2Sc2ccc(C)c(C)c2)cc(OC)c1OC,0,0,0,?,-,0,0
CCOC(=O)c1c(NC(C)=O)sc2c(OCC(O)CNC(C)(C)C)c(Br)ccc12 (stereo unspecified),0,0,0,?,-,0,0
O=C(CCN1CCCCC1)NCC[C@@H]1CC[C@@H](NC(=O)C2CCCC2)[C@H](CO)O1,-,-,-,0,0,-,-
C[C@H](CO)N1C[C@H](C)[C@H](CN(C)Cc2ccc(C(=O)Nc3ccccc3N)cc2)Oc2ccc(NS(=O)(=O)c3ccc(F)cc3)cc2C1=O,-,-,-,0,0,-,-
CC(=O)Nc1ccc2c(c1)C(=O)N(C)[C@H]1CC[C@@H](CC(=O)NCc3ccc4c(c3)OCO4)O[C@@H]1CO2,-,-,-,0,-,-,-
O=C(COC(=O)c1ccccc1F)Nc1ccc2c(c1)OCCO2,0,0,0,0,0,0,-
C[C@H](CO)N1C[C@H](C)[C@@H](CN(C)C(=O)Nc2ccccc2)OCCCC[C@H](C)Oc2ccc(NC(=O)Cc3ccccc3)cc2C1=O,-,-,-,0,0,-,-
COc1cccc(NC(=O)c2ccc3c(c2)OCO3)c1,0,0,0,0,0,0,-
CN(C)CCCn1c(SCC(=O)Nc2nc(-c3cccc(Br)c3)cs2)nc2ccccc2c1=O,0,-,-,?,0,0,0
